According to ChEMBL document CHEMBL3112420, “Discovery of 8-cyclopentyl-2-[4-(4-methyl-piperazin-1-yl)-phenylamino]-7-oxo-7,8-dihydro-pyrido[2,3-d]pyrimidine-6-carbonitrile (7x) as a potent inhibitor of cyclin-dependent kinase 4 (CDK4) and AMPK-related kinase 5 (ARK5)” (J Med Chem, 2014):
Calls of active or inactive are those of the source. No cut-off for these calls is given here.

What was measured:
[1] = Cytotoxicity against human GRANTA-519 cells after 96 hrs by Cell-Titer Blue assay; assay type: functional; settings: Granta-519, 96 h
[2] = Cytotoxicity against human BT20 cells after 96 hrs by Cell-Titer Blue assay; assay type: functional; settings: BT-20, 96 h
MDA-MB-157 = assay: Cytotoxicity against human MDA-MB-157 cells after 96 hrs by Cell-Titer Blue assay; assay type: functional; settings: MDA-MB-157, 96 h
[3] = Cytotoxicity against human SNU5 cells after 96 hrs by Cell-Titer Blue assay; assay type: functional; settings: SNU-5, 96 h
Mus musculus [4] = assay: Toxicity in CD-1 mouse xenografted with human MDA-MB-231 cells assessed as weight loss at 100 to 200 mg/kg, ip measured for 7 days; assay type: organism-based; design: dose 100-200 mg/kg, route intraperitoneal; settings: in vivo, 168 h
[5] = target: Cyclin-dependent kinase 4/cyclin D1 (Homo sapiens, UniProt P11802); assay: Inhibition of CDK4/cyclinD1 (unknown origin); assay type: protein-complex assay
Cyclin-dependent kinase 4/cyclin D1, sequence (P11802 whole entry): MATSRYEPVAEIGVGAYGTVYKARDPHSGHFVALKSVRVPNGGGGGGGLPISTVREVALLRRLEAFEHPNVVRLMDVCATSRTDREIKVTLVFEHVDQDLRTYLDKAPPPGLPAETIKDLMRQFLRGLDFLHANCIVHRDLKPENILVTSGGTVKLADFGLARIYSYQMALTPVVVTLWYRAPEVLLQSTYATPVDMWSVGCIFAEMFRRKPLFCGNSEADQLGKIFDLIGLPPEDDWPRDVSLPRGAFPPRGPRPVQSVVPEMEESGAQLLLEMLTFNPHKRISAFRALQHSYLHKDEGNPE
Cyclin-dependent kinase 4/cyclin D1, sequence (P24385 whole entry, further chain): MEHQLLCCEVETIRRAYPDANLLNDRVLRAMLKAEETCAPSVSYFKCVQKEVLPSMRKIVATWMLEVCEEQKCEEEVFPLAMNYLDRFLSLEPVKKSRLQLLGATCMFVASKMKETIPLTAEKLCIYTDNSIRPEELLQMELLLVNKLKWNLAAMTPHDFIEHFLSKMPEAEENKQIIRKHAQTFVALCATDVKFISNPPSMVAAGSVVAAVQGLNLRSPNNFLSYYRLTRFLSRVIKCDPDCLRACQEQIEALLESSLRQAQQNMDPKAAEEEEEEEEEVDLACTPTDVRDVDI

[6] = target: Receptor-type tyrosine-protein kinase FLT3 (Homo sapiens, UniProt P36888); assay: Inhibition of FLT3 (unknown origin)
Receptor-type tyrosine-protein kinase FLT3, sequence (P36888 whole entry): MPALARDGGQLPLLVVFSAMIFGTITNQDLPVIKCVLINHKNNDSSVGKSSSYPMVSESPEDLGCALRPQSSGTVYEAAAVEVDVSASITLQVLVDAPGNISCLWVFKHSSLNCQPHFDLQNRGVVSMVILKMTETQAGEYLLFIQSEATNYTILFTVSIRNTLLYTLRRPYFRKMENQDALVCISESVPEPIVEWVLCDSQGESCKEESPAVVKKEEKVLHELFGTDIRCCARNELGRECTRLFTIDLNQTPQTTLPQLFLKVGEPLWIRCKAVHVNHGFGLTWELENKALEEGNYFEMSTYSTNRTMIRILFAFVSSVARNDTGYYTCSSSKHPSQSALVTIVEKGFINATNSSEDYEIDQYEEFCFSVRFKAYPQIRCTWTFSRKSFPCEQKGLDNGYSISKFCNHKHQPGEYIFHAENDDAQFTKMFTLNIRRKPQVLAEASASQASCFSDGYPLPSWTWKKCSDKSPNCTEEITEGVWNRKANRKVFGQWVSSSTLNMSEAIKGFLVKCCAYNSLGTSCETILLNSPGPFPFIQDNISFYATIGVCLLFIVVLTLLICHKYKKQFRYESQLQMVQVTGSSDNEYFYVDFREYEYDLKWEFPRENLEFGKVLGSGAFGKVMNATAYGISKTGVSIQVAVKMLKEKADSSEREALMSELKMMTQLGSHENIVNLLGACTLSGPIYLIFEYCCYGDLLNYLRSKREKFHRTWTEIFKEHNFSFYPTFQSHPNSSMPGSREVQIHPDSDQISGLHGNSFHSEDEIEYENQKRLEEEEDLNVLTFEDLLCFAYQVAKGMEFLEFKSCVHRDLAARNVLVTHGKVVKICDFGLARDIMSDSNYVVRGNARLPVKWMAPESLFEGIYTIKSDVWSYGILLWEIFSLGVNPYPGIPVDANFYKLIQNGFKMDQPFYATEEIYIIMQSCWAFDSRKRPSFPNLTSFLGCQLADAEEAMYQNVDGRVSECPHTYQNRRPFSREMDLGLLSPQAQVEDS

[7] = Cytotoxicity against human DLD1 cells after 96 hrs by Cell-Titer Blue assay; assay type: functional; settings: DLD-1, 96 h
[8] = Cytotoxicity against human U87 cells after 96 hrs by Cell-Titer Blue assay; assay type: functional, U-87MG ATCC; settings: U-87 MG
MDA-MB-231 [9] = assay: Cell cycle arrest in human MDA-MB-231 cells assessed as accumulation at sub-G1 phase at 0.5 to 1 uM after 48 hrs by propidium iodide staining-based flow cytometric analysis; assay type: functional
MDA-MB-231 [10] = assay: Induction of apoptosis in human MDA-MB-231 cells assessed as PARP cleavage after 24 hrs by Western blotting analysis; assay type: functional, cell-based
MCF7 [11] = assay: Cell cycle arrest in human MCF7 cells assessed as accumulation at sub-G1 phase at 0.5 to 1 uM after 48 hrs by propidium iodide staining-based flow cytometric analysis; assay type: functional
[12] = target: Tyrosine-protein kinase ABL1 (Homo sapiens, UniProt P00519); assay: Inhibition of ABL (unknown origin)
Tyrosine-protein kinase ABL1, sequence (P00519 whole entry): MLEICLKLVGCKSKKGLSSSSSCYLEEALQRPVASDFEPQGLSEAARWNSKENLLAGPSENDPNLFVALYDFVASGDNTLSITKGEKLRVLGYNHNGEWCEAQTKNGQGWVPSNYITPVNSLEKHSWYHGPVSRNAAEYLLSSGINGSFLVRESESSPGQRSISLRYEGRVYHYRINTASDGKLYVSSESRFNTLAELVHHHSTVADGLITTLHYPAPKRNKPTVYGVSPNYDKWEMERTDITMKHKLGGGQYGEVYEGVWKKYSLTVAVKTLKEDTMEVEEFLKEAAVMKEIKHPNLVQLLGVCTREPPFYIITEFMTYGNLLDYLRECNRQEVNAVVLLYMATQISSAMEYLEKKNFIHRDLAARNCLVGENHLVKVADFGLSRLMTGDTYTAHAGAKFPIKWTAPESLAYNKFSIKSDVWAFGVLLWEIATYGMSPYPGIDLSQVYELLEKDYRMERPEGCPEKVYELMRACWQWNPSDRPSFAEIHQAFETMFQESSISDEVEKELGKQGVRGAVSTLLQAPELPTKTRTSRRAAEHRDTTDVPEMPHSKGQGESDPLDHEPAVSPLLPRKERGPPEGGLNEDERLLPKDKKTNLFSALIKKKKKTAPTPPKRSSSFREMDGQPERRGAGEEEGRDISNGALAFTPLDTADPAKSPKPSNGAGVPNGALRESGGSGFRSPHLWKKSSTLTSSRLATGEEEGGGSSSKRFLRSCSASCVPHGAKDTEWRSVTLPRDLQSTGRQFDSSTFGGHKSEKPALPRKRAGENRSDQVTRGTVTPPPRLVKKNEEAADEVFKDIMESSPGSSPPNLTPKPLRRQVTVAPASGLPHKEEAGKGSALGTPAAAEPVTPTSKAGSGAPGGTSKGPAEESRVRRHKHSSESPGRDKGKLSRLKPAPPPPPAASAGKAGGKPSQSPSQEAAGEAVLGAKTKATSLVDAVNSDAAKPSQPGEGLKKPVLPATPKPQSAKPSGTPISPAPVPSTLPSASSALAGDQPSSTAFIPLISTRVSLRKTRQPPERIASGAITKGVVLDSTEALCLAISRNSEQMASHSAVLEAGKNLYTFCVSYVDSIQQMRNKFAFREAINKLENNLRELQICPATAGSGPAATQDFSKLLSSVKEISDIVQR

DU-145 = assay: Cytotoxicity against human DU145 cells after 96 hrs by Cell-Titer Blue assay; assay type: functional, cell-based; settings: DU-145, 96 h
HCT-15 = assay: Cytotoxicity against human HCT15 cells after 96 hrs by Cell-Titer Blue assay; assay type: functional; settings: HCT-15, 96 h
[13] = Cytotoxicity against human SNU449 cells after 96 hrs by Cell-Titer Blue assay; assay type: functional; settings: SNU-449, 96 h
[14] = target: Macrophage colony-stimulating factor 1 receptor (Homo sapiens, UniProt P07333); assay: Inhibition of FMS (unknown origin)
Macrophage colony-stimulating factor 1 receptor, sequence (P07333 whole entry): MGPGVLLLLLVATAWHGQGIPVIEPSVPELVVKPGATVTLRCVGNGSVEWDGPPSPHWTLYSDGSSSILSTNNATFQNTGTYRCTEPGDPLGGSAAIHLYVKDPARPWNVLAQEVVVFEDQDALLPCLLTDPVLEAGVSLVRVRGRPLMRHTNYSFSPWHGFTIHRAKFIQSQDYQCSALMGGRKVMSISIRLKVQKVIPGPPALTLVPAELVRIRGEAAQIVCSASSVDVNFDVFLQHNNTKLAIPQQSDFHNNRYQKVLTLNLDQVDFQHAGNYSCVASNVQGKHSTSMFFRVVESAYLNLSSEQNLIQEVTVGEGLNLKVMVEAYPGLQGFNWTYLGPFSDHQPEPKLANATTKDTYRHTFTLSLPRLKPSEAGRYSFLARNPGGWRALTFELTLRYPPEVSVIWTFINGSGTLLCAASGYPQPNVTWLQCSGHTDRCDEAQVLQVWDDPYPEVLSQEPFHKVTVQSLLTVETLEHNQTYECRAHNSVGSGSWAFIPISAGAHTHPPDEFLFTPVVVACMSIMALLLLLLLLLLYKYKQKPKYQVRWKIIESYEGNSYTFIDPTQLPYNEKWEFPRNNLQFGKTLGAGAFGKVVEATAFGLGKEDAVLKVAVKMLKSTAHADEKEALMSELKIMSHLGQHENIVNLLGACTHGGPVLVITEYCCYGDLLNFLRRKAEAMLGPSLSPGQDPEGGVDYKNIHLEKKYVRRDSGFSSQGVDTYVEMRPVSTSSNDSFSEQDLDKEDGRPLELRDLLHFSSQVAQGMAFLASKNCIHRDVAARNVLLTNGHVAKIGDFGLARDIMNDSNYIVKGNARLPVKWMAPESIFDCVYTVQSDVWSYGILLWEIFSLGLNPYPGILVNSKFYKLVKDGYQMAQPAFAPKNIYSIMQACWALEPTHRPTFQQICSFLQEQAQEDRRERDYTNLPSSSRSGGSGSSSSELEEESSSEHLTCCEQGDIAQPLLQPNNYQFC

NCI-H417 = assay: Cytotoxicity against human NCI-N417 cells after 96 hrs by Cell-Titer Blue assay; assay type: functional; settings: NCI-H417, 96 h
NCI-N87 = assay: Cytotoxicity against human NCI-N87 cells after 96 hrs by Cell-Titer Blue assay; assay type: functional; settings: NCI-N87, 96 h
2008 = assay: Cytotoxicity against human 2008 cells after 96 hrs by Cell-Titer Blue assay; assay type: functional; settings: Homo sapiens, 2008, 96 h
[15] = Cytotoxicity against human HCC1428 cells after 96 hrs by Cell-Titer Blue assay; assay type: functional; settings: HCC1428, 96 h
MDA-MB-231 [16] = assay: Induction of apoptosis in human MDA-MB-231 cells assessed as PARP cleavage at 1 to 10 uM after 24 hrs by Western blotting analysis; assay type: functional, cell-based
MCF7 [17] = assay: Induction of apoptosis in human MCF7 cells assessed as PARP cleavage after 24 hrs by Western blotting analysis; assay type: functional, cell-based
Mus musculus [18] = assay: Toxicity in NCR nude mouse xenografted with human MDA-MB-231 cells assessed as weight loss at 50 mg/kg, ip […] administered on alternative days measured every 2 days up to 21 days; assay type: organism-based; design: dose 50 mg/kg, route intraperitoneal; settings: in vivo
How it was run: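 MDA-MB-231 cells orthotopically implanted into mammary fat pads of 6–8 week old female nude mice (n=11 per group). Dosing began when average tumour volume reached 100 mm3. Lactate salt in PBS or vehicle was given intraperitoneally every other day (Q2D). Tumour volumes and body weights were recorded every 2 days over 21 days; mean ± SEM.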

[19] = Cytotoxicity against human Z138C cells after 96 hrs by Cell-Titer Blue assay; assay type: functional
[20] = Cytotoxicity against human SNU475 cells after 96 hrs by Cell-Titer Blue assay; assay type: functional; settings: SNU-475, 96 h
MDA-MB-231 [21] = assay: Inhibition of PI3K in human MDA-MB-231 cells assessed as inhibition of Akt phosphorylation at Ser473 at 0.1 to 10 uM after 24 hrs by Western blotting analysis; assay type: cell-based
How it was run: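 Total lysates (100 μg) were run on 10% SDS-PAGE and immunoblotted for Ser473-phosphorylated and total AKT, with GAPDH as loading control. Detection used infrared-dye secondary antibodies.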

[22] = target: Cyclin-dependent kinase 4/cyclin D1 (Homo sapiens) (UniProt P11802+P24385); assay: Inhibition of recombinant CDK4/cyclinD1 in human MCF7 cells assessed as inhibition of retinoblastoma phosphorylation at Ser780 at 0.5 to 5 uM after 24 hrs by Western blotting analysis; assay type: cell-based
How it was run: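 Breast carcinoma cells were given increasing concentrations for 24 h. Total lysates (100 μg, 10% SDS-PAGE) were immunoblotted with antibodies against Ser780-phosphorylated and non-phosphorylated RB. Bands were read on an infrared scanning system.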

[23] = Cytotoxicity against human U266 cells after 96 hrs by Cell-Titer Blue assay; assay type: functional; settings: U-266, 96 h
[24] = target: Platelet-derived growth factor receptor beta (Homo sapiens, UniProt P09619); assay: Inhibition of PDGFRbeta (unknown origin)
[25] = Cytotoxicity against human SKBR3 cells after 96 hrs by Cell-Titer Blue assay; assay type: functional; settings: SK-BR-3, 96 h
[26] = Cytotoxicity against human HFL cells after 96 hrs by Cell-Titer Blue assay; assay type: cell-based
K562 = assay: Cytotoxicity against human K562 cells after 96 hrs by Cell-Titer Blue assay; assay type: functional, cell-based; settings: K562, 96 h
SW480 = assay: Cytotoxicity against human SW480 cells after 96 hrs by Cell-Titer Blue assay; assay type: functional; settings: SW480, 96 h
[27] = target: Tyrosine-protein kinase Fyn (Homo sapiens, UniProt P06241); assay: Inhibition of FYN (unknown origin)
Tyrosine-protein kinase Fyn, sequence (P06241 whole entry): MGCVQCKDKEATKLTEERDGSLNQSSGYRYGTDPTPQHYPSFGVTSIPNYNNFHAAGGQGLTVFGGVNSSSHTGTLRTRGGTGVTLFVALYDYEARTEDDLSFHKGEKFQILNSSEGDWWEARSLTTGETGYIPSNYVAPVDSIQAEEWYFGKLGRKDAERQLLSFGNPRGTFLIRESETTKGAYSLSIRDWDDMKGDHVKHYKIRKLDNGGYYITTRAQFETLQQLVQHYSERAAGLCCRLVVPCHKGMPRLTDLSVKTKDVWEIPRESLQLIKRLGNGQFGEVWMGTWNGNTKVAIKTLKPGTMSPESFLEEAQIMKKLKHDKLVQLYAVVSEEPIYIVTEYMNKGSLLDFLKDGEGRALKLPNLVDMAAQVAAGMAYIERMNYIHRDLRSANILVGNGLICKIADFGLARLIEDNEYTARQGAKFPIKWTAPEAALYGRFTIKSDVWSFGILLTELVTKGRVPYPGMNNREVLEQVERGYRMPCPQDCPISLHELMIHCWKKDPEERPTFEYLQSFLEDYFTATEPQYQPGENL

COLO 205 = assay: Cytotoxicity against human COLO205 cells after 96 hrs by Cell-Titer Blue assay; assay type: functional; settings: COLO 205, 96 h
MCF7 [28] = assay: Cell cycle arrest in human MCF7 cells assessed as accumulation at G1 phase at 0.5 to 1 uM after 24 hrs by propidium iodide staining-based flow cytometric analysis; assay type: functional
How it was run: (§1)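 Cells plated at 1.0 × 10^6 per dish, then treated 24 h later with increasing concentrations for 24 h. Floating and adherent cells were pooled, PBS-washed and fixed in ice-cold 70% ethanol for at least 24 h. They were then stained with propidium iodide plus RNase A for 30 min at 37 °C. Percentage of cells in each phase was read by flow cytometry.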

SK-OV-3 = assay: Cytotoxicity against human SKOV3 cells after 96 hrs by Cell-Titer Blue assay; assay type: functional; settings: SK-OV-3, 96 h
MDA-MB-231 [29] = assay: Cell cycle arrest in human MDA-MB-231 cells assessed as accumulation at G1 phase at 0.5 to 1 uM after 24 hrs by propidium iodide staining-based flow cytometric analysis; assay type: functional; how it was run: as §1
[30] = Cytotoxicity against human Capan1 cells after 96 hrs by Cell-Titer Blue assay; assay type: functional; settings: CAPAN-1, 96 h

SMILES: CN1CCN(c2ccc(Nc3ncc4cc(C#N)c(=O)n(C5CCCC5)c4n3)cc2)CC1 [NARAZACICLIB]
- GI50 [1]: 0.025 µM
- GI50 [2]: 0.1 µM
- GI50 (MDA-MB-157): 1 µM
- GI50 [3]: 0.1 µM
- Activity (Mus musculus [4]): Non-toxic
- IC50 [5]: 0.0038 µM
- IC50 [6]: 0.0122 µM
- GI50 [7]: 0.1 µM
- GI50 [8]: 0.1 µM
- Activity (MDA-MB-231 [9]): Active
- Activity (MDA-MB-231 [10]): Dose-dependent effect
- Activity (MCF7 [11]): Active
- IC50 [12]: 0.0533 µM
- GI50 (DU-145): 0.05 µM
- GI50 (HCT-15): 0.3 µM
- GI50 [13]: 0.75 µM
- IC50 [14]: 0.01 µM
- GI50 (NCI-H417): 0.25 µM
- GI50 (NCI-N87): 0.9 µM
- GI50 2008: 1.5 µM
- GI50 [15]: 0.3 µM
- Activity (MDA-MB-231 [16]): Active
- Activity (MCF7 [17]): Dose-dependent effect
- Activity (Mus musculus [18]): Non-toxic
- GI50 [19]: 0.025 µM
- GI50 [20]: 0.3 µM
- inhibition (MDA-MB-231 [21]): Active
- inhibition [22]: Active
- GI50 [23]: 0.2 µM
- IC50 [24]: 0.026 µM
- GI50 [25]: 0.15 µM
- GI50 at 96 h [26]: 5 µM
- GI50 (K562): 0.1 µM
- IC50 (K562): 0.05 µM
- GI50 (SW480): 0.09 µM
- IC50 [27]: 0.0111 µM
- GI50 (COLO 205): 0.1 µM
- Activity (MCF7 [28]): Active
- GI50 (SK-OV-3): 0.75 µM
- Activity (MDA-MB-231 [29]): Active
- GI50 [30]: 0.5 µM
